Experimental data gathered from unrelated publications.
Target: Mitogen-activated protein kinase 9 (MAPK9, Homo sapiens, UniProt P45984)

SMILES	effect on	mode	technique	tested at	endpoint	value
Cn1cncc1[C@@](O)(COc1ccc(C#N)cc1-c1ccc(OC(F)(F)F)cc1)c1ccc(C#N)cc1	cell-free assay	–	competition with immobilised ligand	1 µM	remaining binding	92%
Nc1ncc(-c2nc(N3CCOCC3)nc(N3CCOCC3)n2)c(C(F)F)n1	binding	–	competition with immobilised ligand	10 µM	remaining binding	83%
CC(C)(C)c1cc(C=C(C#N)C#N)cc(Br)c1O	enzyme activity	inhibitor	–	0.5 µM	remaining activity	103%
COc1ncccc1-c1cnn2ccc(N3CCN(C(=O)OC(C)C)CC3)nc12	binding	–	competition with immobilised ligand	1 µM	remaining binding	100%
Cn1cc(-c2cccc(N3CCc4c(sc5c4CC(C)(C)C5)C3=O)c2CO)cc(Nc2ccncn2)c1=O	enzyme activity	inhibitor	–	1 µM	inhibition	12%
O=c1[nH]c2ccccc2n1C1CCN(Cc2ccc(-c3[nH]c4cc5ncnc5cc4nc3-c3ccccc3)cc2)CC1	cell-free assay	–	–	0.5 µM	remaining signal	91.9%
Cc1nn(C)cc1-c1nc2c(N3CCN(Cc4ccc(Cl)cc4)CC3)c(Cl)cnc2[nH]1	binding	–	competition with immobilised ligand	1 µM	remaining binding	100%
Cn1cc(-c2cc(F)cc(N3CCn4c(cc5c4CCCC5)C3=O)c2CO)cc(Nc2ccc(N3CCN(C4COC4)CC3)cn2)c1=O	enzyme activity	inhibitor	–	0.1 µM	inhibition	1%
